Assay results reported in ChEMBL document CHEMBL5357046, “Sirtuin 1-activating derivatives belonging to the anilinopyridine class displaying in vivo cardioprotective activities” (2024).
Activity calls are given as the source filed them. The rule behind the calls is not given here.

Tests used:
[1] = biological target: T1, NAD-dependent protein deacetylase sirtuin-1 (Homo sapiens) (UniProt Q96EB6); assay: Activation of human recombinant SIRT1 at 3 to 100 uM by fluorescence based spectrofluorometer analysis; details: filed as activator, dose 3-100 µM
T1 sequence (whole entry): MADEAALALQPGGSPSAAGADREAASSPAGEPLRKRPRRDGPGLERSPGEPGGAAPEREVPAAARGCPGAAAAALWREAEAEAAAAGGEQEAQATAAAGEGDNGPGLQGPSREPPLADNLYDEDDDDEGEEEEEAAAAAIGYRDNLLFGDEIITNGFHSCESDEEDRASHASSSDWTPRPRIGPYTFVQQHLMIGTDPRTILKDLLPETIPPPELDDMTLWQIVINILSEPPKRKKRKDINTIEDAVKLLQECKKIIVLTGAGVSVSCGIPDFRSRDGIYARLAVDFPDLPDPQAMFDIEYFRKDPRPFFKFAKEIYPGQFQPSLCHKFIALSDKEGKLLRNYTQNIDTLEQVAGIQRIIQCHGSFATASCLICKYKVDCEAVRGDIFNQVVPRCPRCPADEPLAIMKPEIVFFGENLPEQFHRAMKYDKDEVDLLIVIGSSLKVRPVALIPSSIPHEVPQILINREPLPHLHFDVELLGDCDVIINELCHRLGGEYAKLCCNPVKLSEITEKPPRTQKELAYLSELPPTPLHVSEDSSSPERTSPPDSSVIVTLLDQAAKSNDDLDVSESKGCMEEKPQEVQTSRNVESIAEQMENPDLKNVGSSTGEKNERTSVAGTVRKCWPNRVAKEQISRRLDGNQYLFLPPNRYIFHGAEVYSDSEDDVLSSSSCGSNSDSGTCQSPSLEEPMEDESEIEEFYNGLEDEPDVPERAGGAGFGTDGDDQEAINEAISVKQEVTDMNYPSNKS

[2] = biological target: T1, NAD-dependent protein deacetylase sirtuin-1 (Homo sapiens); assay: Activation of human recombinant SIRT1 by fluorescence based spectrofluorometer analysis; details: filed as activator, dose 3-100 µM
Rattus norvegicus [3] = assay: Cardioprotective activity against acute myocardial infarction Wistar rat model assessed as reduction in percentage of ischemic area to total area of left ventricle at 0.1 mg/kg, ip by ECG analysis; type: functional; set-up: scale not given: the % may be the effect or the level left
Summary of the method: (§1)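 Adult male Wistar rats (350–450 g) dosed i.p. 2 h before surgery (vehicle DMSO 1 ml kg⁻¹), then anaesthetized with thiopental (70 mg kg⁻¹ i.p.). LAD occluded 30 min (ST elevation on ECG, cyanosis) then reperfused 120 min. Hearts washed on Langendorff, LV sliced and stained with TTC 1% at 37 °C for 20 min; infarct area/LV area by planimetry. n = 5 per group.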

Rattus norvegicus [4] = assay: Cardioprotective activity against acute myocardial infarction Wistar rat model assessed as reduction in percentage of ischemic area to total area of left ventricle at 10 mg/kg, ip by ECG analysis; type: functional; set-up: scale not given: the % may be the effect or the level left; summary of the method: as §1
[5] = biological target: T1, NAD-dependent protein deacetylase sirtuin-1 (Homo sapiens); assay: Activation of human recombinant SIRT1 at 3 uM by fluorescence based spectrofluorometer analysis

Row | Structure (SMILES) | Activity [1] | Activity [2] | Activity (Rattus norvegicus [3]) | Activity (Rattus norvegicus [4]) | Activity [5]
1 | Oc1cccc(Nc2cc(-c3cccc(O)c3)ccn2)c1 | Active |  |  |  | 
2 | Oc1ccc(Nc2cccc(-c3ccc(O)cc3)n2)cc1 | Active | Dose-Dependent Effect | 28% |  | 
3 | Oc1ccc(Nc2cccc(-c3cccc(O)c3)n2)cc1 | Active | Dose-Dependent Effect |  |  | 
4 | Oc1ccc(/C=C/c2cc(O)cc(O)c2)cc1 [RESVERATROL] |  |  |  | 30% | 
5 | Oc1ccc(-c2cccc(Nc3cccc(O)c3)n2)cc1 | Active | Dose-Dependent Effect |  | 6% | 
6 | Oc1cccc(Nc2ccnc(-c3cccc(O)c3)c2)c1 |  | Dose-Dependent Effect |  |  | inactive
7 | Oc1cccc(Nc2cccc(-c3cccc(O)c3)n2)c1 | Active | Dose-Dependent Effect |  |  | 
